Data set [1] relates to Macrophage. Briefly: Radical scavenging activity in CD mouse macrophages assessed as inhibition of superoxide anion generation at 25 uM relative to control. The class given is functional. The method, boiled down:
(§1)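 Superoxide anion (O2•-) generation was measured in macrophage cells stimulated with the tumor promoter 12-O-tetradecanoylphorbol-13-acetate (TPA), and test samples were evaluated for suppression of this TPA-induced generation.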

The subject of data set [2] is Macrophage. Kind of data set: Radical scavenging activity in CD mouse macrophages assessed as inhibition of superoxide anion generation at 50 uM relative to control. The format is functional. Put shortly: as §1
A short description of data set [3]: Cytotoxicity against CD mouse macrophages assessed as cell viability at 50 uM by trypan blue exclusion test. Particulars: read-out: Activity. The format is cell-based, Macrophage.
Data set [4] concerns the target T1, Xanthine dehydrogenase/oxidase (Homo sapiens, UniProt P47989). Briefly: Inhibition of XOD at 25 uM relative to control.
The target in data set [5] is T1, Xanthine dehydrogenase/oxidase. Briefly: Inhibition of XOD at 125 uM relative to control.

T1 sequence (P47989 whole entry): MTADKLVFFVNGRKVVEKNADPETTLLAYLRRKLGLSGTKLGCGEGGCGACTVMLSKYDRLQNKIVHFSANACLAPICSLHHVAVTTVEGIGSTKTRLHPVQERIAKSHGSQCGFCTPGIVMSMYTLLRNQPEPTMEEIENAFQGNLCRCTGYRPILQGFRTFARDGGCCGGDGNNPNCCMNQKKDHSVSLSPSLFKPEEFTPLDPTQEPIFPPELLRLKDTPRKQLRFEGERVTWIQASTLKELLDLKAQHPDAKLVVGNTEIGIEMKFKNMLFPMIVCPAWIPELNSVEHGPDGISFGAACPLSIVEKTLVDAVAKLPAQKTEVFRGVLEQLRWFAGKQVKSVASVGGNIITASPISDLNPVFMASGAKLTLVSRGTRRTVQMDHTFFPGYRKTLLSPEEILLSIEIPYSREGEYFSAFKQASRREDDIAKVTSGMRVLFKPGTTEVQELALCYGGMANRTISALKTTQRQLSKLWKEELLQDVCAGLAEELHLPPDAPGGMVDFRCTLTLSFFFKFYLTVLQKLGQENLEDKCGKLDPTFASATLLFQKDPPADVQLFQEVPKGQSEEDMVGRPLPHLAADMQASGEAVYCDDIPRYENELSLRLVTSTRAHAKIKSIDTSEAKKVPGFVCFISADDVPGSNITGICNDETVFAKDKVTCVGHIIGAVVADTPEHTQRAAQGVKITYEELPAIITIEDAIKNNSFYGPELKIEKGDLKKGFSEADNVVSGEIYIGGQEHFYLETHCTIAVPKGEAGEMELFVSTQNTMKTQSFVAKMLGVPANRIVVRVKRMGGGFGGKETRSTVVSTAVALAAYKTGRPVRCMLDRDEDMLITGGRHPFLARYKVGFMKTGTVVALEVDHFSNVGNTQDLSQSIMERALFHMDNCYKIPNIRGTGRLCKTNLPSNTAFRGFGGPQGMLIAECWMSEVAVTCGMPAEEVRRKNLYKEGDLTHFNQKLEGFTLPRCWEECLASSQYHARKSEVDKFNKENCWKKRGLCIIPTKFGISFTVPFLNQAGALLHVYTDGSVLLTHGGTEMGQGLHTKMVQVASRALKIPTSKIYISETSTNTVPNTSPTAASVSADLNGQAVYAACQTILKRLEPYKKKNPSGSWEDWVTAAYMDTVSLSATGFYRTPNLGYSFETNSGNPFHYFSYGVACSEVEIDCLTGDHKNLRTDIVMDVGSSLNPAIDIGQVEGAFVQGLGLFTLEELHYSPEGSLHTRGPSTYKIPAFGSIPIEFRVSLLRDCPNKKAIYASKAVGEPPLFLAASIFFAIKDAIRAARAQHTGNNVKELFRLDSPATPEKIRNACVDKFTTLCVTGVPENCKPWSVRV

The term inhibition denotes the drop in the measured response relative to a control, in per cent. As to `O=c1c(O)c(-c2ccc(O)c(O)c2)oc2cc(O)cc(O)c12` [QUERCETIN], the results for the inhibition at 25 µM (in the data set with Macrophage [1]; in data set [4]) were 19% and 31%, respectively. Further, the inhibition at 50 µM in the data set on Macrophage [2] turned out to be 28%. The viability at 50 µM in data set [3] came out at 101%. In data set [5], this compound gave an inhibition at 125 µM of 72%.

Source of the values: ChEMBL document CHEMBL1151224, “Geranylgeraniol-type diterpenoids, boletinins A-J, from Boletinus cavipes as inhibitors of superoxide anion generation in macrophage cells” (J Nat Prod, 2004).
